Calls of active or inactive are those of the source. No cut-off for these calls is given here.
System: Calu-6
Experiment: Cytotoxicity against human Calu6 cells expressing VIPR1 in presence of 2% serum
Format: functional, cell-based
In short: (§1)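 Cell proliferation in H727, H1299 and Calu6 lines, chosen for high VIPR1 expression. Medium held 2% serum to limit albumin sequestration. Compounds were tested at concentrations up to 10 µM.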

Compound	Activity
COc1ccc(CCC(=O)Nc2sc3c(c2C#N)CCCC3)cc1	inactive
N#Cc1c(NC(=O)Cc2ccccc2)sc2c1CCCC2	inactive
Cc1ccc(CCC(=O)Nc2sc3c(c2C#N)CCCC3)cc1	inactive
N#Cc1c(NC(=O)CCc2ccc(Cl)cc2)sc2c1CCCC2	inactive
CC(C)CC(=O)Nc1sc2c(c1C#N)CCCC2	inactive
N#Cc1c(NC(=O)C2CCc3ccccc3C2)sc2c1CCCC2 (stereo not given)	inactive
N#Cc1c(NC(=O)C2CCCCC2)sc2c1CCCC2	inactive
Cc1cccc(CCC(=O)Nc2sc3c(c2C#N)CCCC3)c1	inactive
CC(C)C(=O)Nc1sc2c(c1C#N)CCCC2	inactive
COc1cccc(CCC(=O)Nc2sc3c(c2C#N)CCCC3)c1	inactive
CCC(=O)Nc1sc2c(c1C#N)CCCC2	inactive
N#Cc1c(NC(=O)Cc2cc3ccccc3s2)sc2c1CCCC2	inactive
N#Cc1c(NC(=O)Cc2cc3ccccc3[nH]2)sc2c1CCCC2	inactive
N#Cc1c(NC(=O)CCc2ccccc2)sc2c1CCCC2	inactive
N#Cc1c(NC(=O)C2CCC2)sc2c1CCCC2	inactive
N#Cc1c(NC(=O)C2CC2)sc2c1CCCC2	inactive
N#Cc1c(NC(=O)C2CCCC2)sc2c1CCCC2	inactive

System: NCI-H1299
Experiment: Cytotoxicity against human NCI-H1299 cells expressing VIPR1 in presence of 2% serum
Format: functional, cell-based
In short: as §1

Compound	Activity
COc1ccc(CCC(=O)Nc2sc3c(c2C#N)CCCC3)cc1	inactive
N#Cc1c(NC(=O)Cc2ccccc2)sc2c1CCCC2	inactive
Cc1ccc(CCC(=O)Nc2sc3c(c2C#N)CCCC3)cc1	inactive
N#Cc1c(NC(=O)CCc2ccc(Cl)cc2)sc2c1CCCC2	inactive
CC(C)CC(=O)Nc1sc2c(c1C#N)CCCC2	inactive
N#Cc1c(NC(=O)C2CCc3ccccc3C2)sc2c1CCCC2 (stereo not given)	inactive
N#Cc1c(NC(=O)C2CCCCC2)sc2c1CCCC2	inactive
Cc1cccc(CCC(=O)Nc2sc3c(c2C#N)CCCC3)c1	inactive
CC(C)C(=O)Nc1sc2c(c1C#N)CCCC2	inactive
COc1cccc(CCC(=O)Nc2sc3c(c2C#N)CCCC3)c1	inactive
CCC(=O)Nc1sc2c(c1C#N)CCCC2	inactive
N#Cc1c(NC(=O)Cc2cc3ccccc3s2)sc2c1CCCC2	inactive
N#Cc1c(NC(=O)Cc2cc3ccccc3[nH]2)sc2c1CCCC2	inactive
N#Cc1c(NC(=O)CCc2ccccc2)sc2c1CCCC2	inactive
N#Cc1c(NC(=O)C2CCC2)sc2c1CCCC2	inactive
N#Cc1c(NC(=O)C2CC2)sc2c1CCCC2	inactive
N#Cc1c(NC(=O)C2CCCC2)sc2c1CCCC2	inactive

System: NCI-H727
Experiment: Cytotoxicity against human NCI-H727 cells expressing VIPR1 in presence of 2% serum
Format: functional, cell-based
In short: as §1

Compound	Activity
COc1ccc(CCC(=O)Nc2sc3c(c2C#N)CCCC3)cc1	inactive
N#Cc1c(NC(=O)Cc2ccccc2)sc2c1CCCC2	inactive
Cc1ccc(CCC(=O)Nc2sc3c(c2C#N)CCCC3)cc1	inactive
N#Cc1c(NC(=O)CCc2ccc(Cl)cc2)sc2c1CCCC2	inactive
CC(C)CC(=O)Nc1sc2c(c1C#N)CCCC2	inactive
N#Cc1c(NC(=O)C2CCc3ccccc3C2)sc2c1CCCC2 (stereo not given)	inactive
N#Cc1c(NC(=O)C2CCCCC2)sc2c1CCCC2	inactive
Cc1cccc(CCC(=O)Nc2sc3c(c2C#N)CCCC3)c1	inactive
CC(C)C(=O)Nc1sc2c(c1C#N)CCCC2	inactive
COc1cccc(CCC(=O)Nc2sc3c(c2C#N)CCCC3)c1	inactive
CCC(=O)Nc1sc2c(c1C#N)CCCC2	inactive
N#Cc1c(NC(=O)Cc2cc3ccccc3s2)sc2c1CCCC2	inactive
N#Cc1c(NC(=O)Cc2cc3ccccc3[nH]2)sc2c1CCCC2	inactive
N#Cc1c(NC(=O)CCc2ccccc2)sc2c1CCCC2	inactive
N#Cc1c(NC(=O)C2CCC2)sc2c1CCCC2	inactive
N#Cc1c(NC(=O)C2CC2)sc2c1CCCC2	inactive
N#Cc1c(NC(=O)C2CCCC2)sc2c1CCCC2	inactive

Molecular target: T1, Vasoactive intestinal polypeptide receptor 1 (Rattus norvegicus) (UniProt P30083)
T1 sequence (whole entry): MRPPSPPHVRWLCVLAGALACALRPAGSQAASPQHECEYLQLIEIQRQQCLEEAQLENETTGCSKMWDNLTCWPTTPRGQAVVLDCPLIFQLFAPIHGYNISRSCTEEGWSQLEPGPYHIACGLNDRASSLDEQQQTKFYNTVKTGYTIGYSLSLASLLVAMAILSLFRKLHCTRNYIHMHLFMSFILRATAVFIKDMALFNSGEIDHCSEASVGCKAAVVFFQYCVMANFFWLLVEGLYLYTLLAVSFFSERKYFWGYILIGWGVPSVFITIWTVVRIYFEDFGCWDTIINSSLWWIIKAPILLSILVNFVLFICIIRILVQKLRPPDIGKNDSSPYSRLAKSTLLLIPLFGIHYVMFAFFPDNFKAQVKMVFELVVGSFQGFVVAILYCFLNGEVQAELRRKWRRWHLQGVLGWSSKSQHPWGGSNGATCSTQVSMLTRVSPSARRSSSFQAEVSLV
Experiment: Displacement of [125I]VIP from vasoactive intestinal peptide receptor 1 in rat RKE cell membrane after 3 hrs by TopCount assay
Format: cell membranes
In short: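 Membranes from RKE-VIPR cells, 5 µg/well final, preincubated 10 min at room temperature with wheat germ agglutinin-coated PVT beads in 50 mM HEPES, 5 mM MgCl2, 1 mM CaCl2, 0.1% BSA. IC50 taken from a four-parameter logistic fit after subtracting nonspecific binding, defined with excess VIP.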

Compound	Activity
COc1ccc(CCC(=O)Nc2sc3c(c2C#N)CCCC3)cc1	Active
N#Cc1c(NC(=O)Cc2ccccc2)sc2c1CCCC2	Active
Cc1ccc(CCC(=O)Nc2sc3c(c2C#N)CCCC3)cc1	Active
N#Cc1c(NC(=O)CCc2ccc(Cl)cc2)sc2c1CCCC2	Active
CC(C)CC(=O)Nc1sc2c(c1C#N)CCCC2	Active
N#Cc1c(NC(=O)C2CCc3ccccc3C2)sc2c1CCCC2 (stereo not given)	Active
N#Cc1c(NC(=O)C2CCCCC2)sc2c1CCCC2	Active
Cc1cccc(CCC(=O)Nc2sc3c(c2C#N)CCCC3)c1	Active
CC(C)C(=O)Nc1sc2c(c1C#N)CCCC2	Active
COc1cccc(CCC(=O)Nc2sc3c(c2C#N)CCCC3)c1	Active
CCC(=O)Nc1sc2c(c1C#N)CCCC2	Active
N#Cc1c(NC(=O)Cc2cc3ccccc3s2)sc2c1CCCC2	Active
N#Cc1c(NC(=O)Cc2cc3ccccc3[nH]2)sc2c1CCCC2	Active
N#Cc1c(NC(=O)CCc2ccccc2)sc2c1CCCC2	Active
N#Cc1c(NC(=O)C2CCC2)sc2c1CCCC2	Active
N#Cc1c(NC(=O)C2CC2)sc2c1CCCC2	Active
N#Cc1c(NC(=O)C2CCCC2)sc2c1CCCC2	Active

Molecular target: T2, Vasoactive intestinal polypeptide receptor 1 (Rattus norvegicus, UniProt P30083)
T2 sequence (P30083 whole entry): T1 sequence (whole entry)
Experiment: Antagonist activity at vasoactive intestinal peptide receptor 1 in rat RKE cells assessed as inhibition of VIP-induced intracellular cAMP accumulation incubated for 15 mins prior to VIP-stimulation measured after 30 mins by HTRF assay

Compound	IC50
COc1ccc(CCC(=O)Nc2sc3c(c2C#N)CCCC3)cc1	410 nM
N#Cc1c(NC(=O)Cc2ccccc2)sc2c1CCCC2	1600 nM
Cc1ccc(CCC(=O)Nc2sc3c(c2C#N)CCCC3)cc1	480 nM
N#Cc1c(NC(=O)CCc2ccc(Cl)cc2)sc2c1CCCC2	1200 nM
CC(C)CC(=O)Nc1sc2c(c1C#N)CCCC2	1900 nM
N#Cc1c(NC(=O)C2CCc3ccccc3C2)sc2c1CCCC2 (stereo not given)	12000 nM
N#Cc1c(NC(=O)C2CCCCC2)sc2c1CCCC2	470 nM
Cc1cccc(CCC(=O)Nc2sc3c(c2C#N)CCCC3)c1	750 nM
CC(C)C(=O)Nc1sc2c(c1C#N)CCCC2	3400 nM
COc1cccc(CCC(=O)Nc2sc3c(c2C#N)CCCC3)c1	610 nM
CCC(=O)Nc1sc2c(c1C#N)CCCC2	12000 nM
N#Cc1c(NC(=O)Cc2cc3ccccc3s2)sc2c1CCCC2	1900 nM
N#Cc1c(NC(=O)Cc2cc3ccccc3[nH]2)sc2c1CCCC2	50000 nM
N#Cc1c(NC(=O)CCc2ccccc2)sc2c1CCCC2	290 nM
N#Cc1c(NC(=O)C2CCC2)sc2c1CCCC2	1800 nM
N#Cc1c(NC(=O)C2CC2)sc2c1CCCC2	2700 nM
N#Cc1c(NC(=O)C2CCCC2)sc2c1CCCC2	470 nM

Reference: ChEMBL document CHEMBL1955783, “Identification and optimization of small molecule antagonists of vasoactive intestinal peptide receptor-1 (VIPR1)” (Bioorg Med Chem Lett, 2012)
